Only some compounds are listed: those with a hit (about 2.8% of all), similar ones and a draw of the others.
p47phox inh: p47phox/p22phox peptide binding inhibitors, primary screen, biochemical, uHTS, NADPH oxidase regulatory subunit. 220,000 tested, 0.53% active. AID 1274, 2008. Neutrophil cytosol factor 1 (Homo sapiens), P14598. inhibition, % at 24.7 µM. fluorescence polarization, 2 h;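 further: 0% = p47phox with labelled peptide and 100% = labelled peptide alone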
RBBP9 inhibitor: human RBBP9 inhibitors, primary screen, biochemical, fluorescence polarization, FP-Rh probe, HTS. AID 1515, 2009. inhibition, % at 7.94 µM. 220,000 tested, 0.2% active. Serine hydrolase RBBP9 (Homo sapiens), O75884. recombinant RBBP9;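 active means inhibition above the campaign mean of all tested compounds plus 3 SD, cut at about 14% in these data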;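 further: plate controls were DMSO wells with RBBP9 for no effect and wells lacking RBBP9 protein for full effect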
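Controls: DMSO-treated enzyme wells and wells lacking RBBP9 | Material: RBBP9 protein | Technique: Fluorescence polarization | Replication: Single well per compound, no replicates | Buffer or medium: Tris-NaCl-Pluronic buffer, pH 8.0 | Timing: 30 min compound preincubation, 45 min probe labeling, 25 °C | Read-out basis: Percent inhibition from mP, scaled between DMSO and no-protein wells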
14-3-3 Bad inh: inhibitors of 14-3-3 zeta/Bad binding, primary screen, biochemical, TR-FRET, bovine 14-3-3 zeta. 14-3-3 protein zeta/delta (Bos taurus), P63103. TR-FRET 14-3-3zeta/Dy647-pBad peptide displacement, 1 h. inhibition, % at 21.7 µM. 220,000 tested, 0.71% active;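 active means inhibition above about 70%, limit read from the data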;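 further: 0% = full 14-3-3 plus peptide FRET controls and 100% = background without 14-3-3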
Wee1 degr inh: Wee1 degradation inhibitors, primary screen, cell-based, HeLa, Wee1K328M-luciferase, luminescence | Wee1-like protein kinase (Homo sapiens), P30291 | HeLa Luc-Wee1K328M stability; 100% = proteasome inhibitor MG132 effect | reporter increase, % at 5 µM | 220,000 tested, 1.2% active | AID 1321, 2008;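 active means activation above the mean of all tested compounds plus 3 SD, set per screening run, cut at about 8.8% in these data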;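 further: cells exposed to compound for 20 h before luminescence read; 0% = DMSO alone and 100% = MG132 at 30 µM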
eIF4E 4G PPI: eIF4E–eIF4G protein interaction inhibitors, primary screen, biochemical, uHTS, TR-FRET, eIF4GI fragment. Eukaryotic translation initiation factor 4E (Mus musculus) + Eukaryotic translation …. TR-FRET eIF4E-eIF4GI(517-606) binding, 2 h. inhibition, % at 21.7 µM. 220,000 tested, 0.37% active;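 further: 0% = full FRET control wells and 100% = background wells lacking eIF4GI fragment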
Numbers without * were called inactive; . = no result shown; [ ] = another dose, or the depositor's remark.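 How the source made its calls, unless noted: active means inhibition above about 30% (limit read from the data); inactive means the rest.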

SMILES	p47phox inh	RBBP9 inhibitor	14-3-3 Bad inh	Wee1 degr inh	eIF4E 4G PPI
Cc1cc(C)c(OCC(=O)NCC2CCCO2)c(C)c1 (stereo unspecified)	-3	-3	-2	-2	0
CC(=O)N(c1nc(CCl)cs1)c1c(C)cc(C)cc1C	-7	3	-4	2	3
Cc1ccc(N=Cc2nc(-c3ccc(C)cc3)oc2O)cc1	.	3	0	2	66*
Cc1cc(C)cc(Oc2ccccc2CO)c1	33*	-6	-4	4	4
O=C1CCCCC1Sc1nnc(Nc2ccccc2)s1 (stereo unspecified)	-9	-1	-4	8.9*	6
O=C1CC(CCC(=O)NC2CC2)c2ccccc2N1 (stereo unspecified)	-7	-6	4	9.0*	-9
CC(=O)Nc1nc(CC(C)C)cc(-c2ccco2)c1C#N	-19	-8	13	-1	0
Cc1ccccc1C(=O)NC1CC2CCC(C1)N2Cc1ccccc1 (stereo unspecified)	-6	0	-11	0	0
COc1ccc(/C=C/C(=O)c2ccc(NC(=O)c3cccs3)cc2)cc1OC	-30	-31	-13	9.2*	-1
S=c1[nH]nc(CSCCOc2ccc(Cl)cc2Cl)o1	-5	-10	0	0	-1
CSc1nnc2c3cc(C)ccc3n(Cc3ccccc3)c2n1	23	-1	88*[fluorescence artefact?]	-3	0
N#Cc1ccccc1CSc1nnc(Cc2ccccc2)o1	-10	-4	-5	2	0
COc1cc(OC)c(-c2c3cc(O)c(=O)cc-3oc3cc(O)c(O)cc23)cc1OC	-308	-169	-3	0	4
CCOc1c(N2CC(C)OC(C)C2)c(=O)c1=O (stereo unspecified)	-9	7	7	9.4*	0
CCOC(=O)c1ccc(NC(=O)/C=C/c2cccs2)cc1	-6	-8	-1	11*	-5
CCOC(=O)C(C)Sc1nc(-c2ccco2)cc(C(F)(F)F)c1C#N (stereo unspecified)	-46	-1	-2	9.9*	2
Cc1ccc(C(=O)CC2(O)C(=O)N(C)c3ccccc32)s1 (stereo unspecified)	-11	-4	-6	-1	3
O=C(COc1ccccc1F)NCC(c1ccco1)N1CCCC1 (stereo unspecified)	-1	-5	-17	0	-5
Cc1ccc(C(C)C)c(OCC(=O)NN=C2CCCC2)c1	0	-6	-6	6	-4
N#C/C(=C/c1ccc(N2CCCC2)c([N+](=O)[O-])c1)c1nc2ccccc2[nH]1	-5	-8	25	1	8
Cc1ccc(CN(CC2CCCO2)C(=O)CN2C(=O)C(C(C)C)Oc3ccccc32)o1 (stereo unspecified)	-9	-5	-1	-3	6
CCN(CC)c1ccc(N2C(=O)/C(=C\c3cccs3)SC2=S)cc1	-15	-11	92*[fluorescence artefact?]	-1	-30
CC(C)OC(=O)c1ccc(NC(=O)C2C3CC4OC(=O)C2C4C3)cc1 (stereo unspecified)	-2	-6	3	9.8*	0
CC(=O)c1c(C)[nH]c(C(=O)NCc2cccs2)c1C	-10	-8	2	1	-5
COc1ccc(/C=N/Nc2nc(-c3cccnc3)nc3ccccc23)c(OC)c1	-26	-12	70*	2	11
O=C(Nc1cccc([N+](=O)[O-])c1)C1C2CC/C=C\CCC21 (stereo unspecified)	138*	-7	-3	-3	3
O=C(Nc1nc2ccc(S(=O)(=O)N3CCOCC3)cc2s1)c1cccs1	-11	-7	0	10*	4

High-throughput results as filed in PubChem.
